Test results published in ChEMBL document CHEMBL4725492, “Dioxane-Linked Amide Derivatives as Novel Bacterial Topoisomerase Inhibitors against Gram-Positive Staphylococcus aureus” (ACS Med Chem Lett, 2020).
Values after ≈ are worked out from the molar mass of the structure shown. Active and inactive are the calls of the source. The calls are words filed in the database; no cut-off is given here.

What was measured:
Staphylococcus aureus [1] = assay: Antibacterial activity against Staphylococcus aureus D83N by CLSI based agar dilution method; format: functional
Staphylococcus aureus [2] = assay: Antibacterial activity against Staphylococcus aureus ATCC 29213 by CLSI based agar dilution method; format: functional
Staphylococcus aureus [3] = assay: Antibacterial activity against Staphylococcus aureus USA300 by CLSI based agar dilution method; format: functional
Staphylococcus aureus [4] = assay: Antibacterial activity against Staphylococcus aureus 3527 by CLSI based agar dilution method; format: functional
[5] = molecular target: T1, DNA gyrase (Staphylococcus aureus) (UniProt P0A0K8+P20831); assay: Inhibition of Staphylococcus aureus DNA gyrase assessed as double-strand break at 100 to 200 uM using relaxed pBR322 as substrate by ethidium bromide-based gel electrophoresis; format: protein-complex assay; settings: dose microM 100-200
Procedure, shortened: (§1)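 S. aureus gyrase-mediated DNA cleavage: compound was incubated with enzyme and DNA, and products were resolved on an ethidium-stained gel into negatively supercoiled, nicked (single-strand break) and linear (double-strand break) forms. Lane fluorescence was corrected for differential band emission. Percent of each form was calculated, and enzyme-only cleavage was subtracted. Concentrations spanned 0.1 nM–200 μM, with a 20 μM single-point screen. Results are mean ± SD or range.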

[6] = molecular target: T1, DNA gyrase (Staphylococcus aureus); assay: Inhibition of Staphylococcus aureus DNA gyrase assessed as single-strand break at 100 to 200 uM using relaxed pBR322 as substrate by ethidium bromide-based gel electrophoresis; format: protein-complex assay; settings: dose microM 100-200; procedure, shortened: as §1
DNA gyrase = DNA gyrase (Staphylococcus aureus, UniProt P0A0K8+P20831); assay: Inhibition of Staphylococcus aureus DNA gyrase using relaxed pBR322 as substrate by gel electrophoresis; format: protein-complex assay
Topoisomerase IV [7] = molecular target: Topoisomerase IV (Staphylococcus aureus, UniProt P0C1S7+P0C1U9); assay: (§2) Inhibition of Staphylococcus aureus topoisomerase-4 assessed as reduction in decatenation of kinetoplast DNA agarose gel electrophoresis method; format: protein-complex assay
[8] = molecular target: T1, DNA gyrase (Staphylococcus aureus); assay: Inhibition of Staphylococcus aureus DNA gyrase assessed as single-strand break at 20 uM using relaxed pBR322 as substrate by ethidium bromide-based gel electrophoresis; format: protein-complex assay; procedure, shortened: as §1
[9] = molecular target: T1, DNA gyrase (Staphylococcus aureus); assay: Inhibition of Staphylococcus aureus DNA gyrase assessed as double-strand break at 20 uM using relaxed pBR322 as substrate by ethidium bromide-based gel electrophoresis; format: protein-complex assay; procedure, shortened: as §1
[10] = molecular target: Voltage-gated inwardly rectifying potassium channel KCNH2 (Homo sapiens, UniProt Q12809); assay: Inhibition of human ERG; settings: for INH: human
[11] = molecular target: T1, DNA gyrase (Staphylococcus aureus); assay: Inhibition of Staphylococcus aureus DNA gyrase assessed as single-strand break using relaxed pBR322 as substrate by ethidium bromide-based gel electrophoresis; format: protein-complex assay; procedure, shortened: as §1
[12] = molecular target: T1, DNA gyrase (Staphylococcus aureus); assay: Inhibition of Staphylococcus aureus DNA gyrase assessed as double-strand break at upto 100 uM using relaxed pBR322 as substrate by ethidium bromide-based gel electrophoresis; format: protein-complex assay; settings: dose microM <=100; procedure, shortened: as §1
[13] = molecular target: DNA topoisomerase 2-alpha (Homo sapiens, UniProt P11388); assay: Inhibition of human topoisomerase 2alpha
Procedure, shortened: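 Human topoisomerase IIα decatenation activity was tested at a single concentration of 100 μM and reported as percent inhibition.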

K562 = assay: Growth inhibition of human K562 cells incubated for 48 hrs by sulforhodamine B assay; format: functional
Topoisomerase IV [14] = molecular target: Topoisomerase IV (Staphylococcus aureus, UniProt P0C1U9+P0C1S7); assay: as §2; format: protein-complex assay
[15] = Growth inhibition of human K/VP.5 cells incubated for 48 hrs by sulforhodamine B assay; format: functional

Row | SMILES | MIC (Staphylococcus aureus [1]) | MIC (Staphylococcus aureus [2]) | MIC (Staphylococcus aureus [3]) | MIC (Staphylococcus aureus [4]) | IC50 (DNA gyrase) | further results
1 | COc1ccc2nccc(CC[C@H]3OC[C@H](NC(=O)C4CCNCC4)CO3)c2c1 | > 64 µg/mL | > 64 µg/mL | > 64 µg/mL | > 64 µg/mL |  | 
2 | COc1ccc2nccc(CC[C@H]3OC[C@H](NC(=O)[C@H]4CC[C@H](O)CC4)CO3)c2c1 | > 64 µg/mL | > 64 µg/mL | > 64 µg/mL | > 64 µg/mL |  | 
3 | COc1ccc2nccc(CC[C@H]3OC[C@H](NC(=O)C4COc5ccccc5C4)CO3)c2c1 (some centres not stated) | > 64 µg/mL | > 64 µg/mL | > 64 µg/mL | > 64 µg/mL |  | 
4 | COc1ccc2nccc(CC[C@H]3OC[C@H](NC(=O)C4CCN(C)CC4)CO3)c2c1 | > 64 µg/mL | > 64 µg/mL | > 64 µg/mL | > 64 µg/mL |  | 
5 | COc1ccc2nccc(CC[C@H]3OC[C@H](NC(=O)[C@H]4CC[C@@H](N)CC4)CO3)c2c1 | > 64 µg/mL | > 64 µg/mL | > 64 µg/mL | > 64 µg/mL |  | 
6 | O=c1ccc2ncc(=O)n3c2n1C[C@H]3CN1CCC(NCc2cc3c(cn2)OCCC3)CC1 |  |  |  |  |  | inhibition [5]: inactive; inhibition [6]: Active
7 | COc1ccc2nccc(CC[C@H]3OC[C@H](NC(=O)c4ccc5c(c4)OCCO5)CO3)c2c1 | > 32 µg/mL | 1 µg/mL (≈ 2.22 µM) | 1 µg/mL (≈ 2.22 µM) | 0.5 µg/mL (≈ 1.11 µM) | 3.7 µM | IC50 (Topoisomerase IV [7]): > 200 µM; inhibition [8]: Active; inhibition [9]: inactive; IC50 [10]: > 100 µM; inhibition [11]: Dose-dependent effect; inhibition [12]: inactive
8 | COc1ccc2nccc(CC[C@H]3OC[C@H](NC(=O)[C@H]4CC[C@H](N)CC4)CO3)c2c1 | > 64 µg/mL | > 64 µg/mL | > 64 µg/mL | > 64 µg/mL |  | 
9 | COc1ccc2nccc(CC[C@H]3OC[C@H](NC(=O)c4ccccc4)CO3)c2c1 | > 256 µg/mL | 8 µg/mL (≈ 20.4 µM) | 8 µg/mL (≈ 20.4 µM) | 4 µg/mL (≈ 10.2 µM) |  | 
10 | COc1ccc2nccc(CC[C@H]3OC[C@H](NC(=O)C4(C)CCCCC4)CO3)c2c1 | > 64 µg/mL | > 64 µg/mL | > 64 µg/mL | > 64 µg/mL |  | 
11 | COc1ccc(C(=O)N[C@H]2CO[C@H](CCc3ccnc4ccc(OC)cc34)OC2)cc1 | 32 µg/mL (≈ 75.7 µM) | 4 µg/mL (≈ 9.47 µM) | 8 µg/mL (≈ 18.9 µM) | 16 µg/mL (≈ 37.9 µM) | 3.9 µM | IC50 (Topoisomerase IV [7]): 106 µM; inhibition (INH) [13]: Not Active
12 | COc1ccc2nccc(CC[C@H]3OC[C@H](NC(=O)c4ccc(C)cc4)CO3)c2c1 | > 32 µg/mL | 1 µg/mL (≈ 2.46 µM) | 1 µg/mL (≈ 2.46 µM) | 2 µg/mL (≈ 4.92 µM) | 0.41 µM | INH (K562): 18 µM; IC50 (Topoisomerase IV [14]): Not Active; inhibition [8]: Active; inhibition [9]: inactive; INH [15]: 17 µM; INH [10]: > 30 µM; inhibition (INH) [13]: Not Active
13 | COc1ccc2nccc(CC[C@H]3OC[C@H](NC(=O)[C@H]4CC[C@@H](O)CC4)CO3)c2c1 | > 64 µg/mL | > 64 µg/mL | > 64 µg/mL | > 64 µg/mL |  | 
14 | COc1ccc2nccc(CC[C@H]3OC[C@H](NC(=O)c4ccc(Cl)c(Cl)c4)CO3)c2c1 | > 32 µg/mL | 0.125 µg/mL (≈ 0.271 µM) | 0.125 µg/mL (≈ 0.271 µM) | 0.5 µg/mL (≈ 1.08 µM) | 0.59 µM | IC50 (Topoisomerase IV [7]): > 200 µM; inhibition [8]: Active; inhibition [9]: inactive
15 | COc1ccc2nccc(CC[C@H]3OC[C@H](NC(=O)c4ccc(C(C)(C)C)cc4)CO3)c2c1 | 2 µg/mL (≈ 4.46 µM) | 0.25 µg/mL (≈ 0.557 µM) | 1 µg/mL (≈ 2.23 µM) | 1 µg/mL (≈ 2.23 µM) | 1.3 µM | INH (K562): 8.4 µM; IC50 (Topoisomerase IV [7]): > 200 µM; inhibition [8]: Active; inhibition [9]: inactive; INH [15]: 8.8 µM; INH [10]: 5.2 µM; inhibition (INH) [13]: Not Active
16 | COc1ccc2nccc(CC[C@H]3OC[C@H](NC(=O)c4ccc(F)cc4)CO3)c2c1 | > 256 µg/mL | > 256 µg/mL | > 256 µg/mL | > 256 µg/mL |  | 
